Test results as given in ChEMBL document CHEMBL3045304, “Sesquiterpene lactones with potential use as natural herbicide models. 2. guaianolides” (2000).
Activity calls are given as the source filed them. The rule behind the calls is not given here.

Tests used:
Allium cepa [1] = assay: Inhibition of germination of Allium cepa cv. Valenciana (onion) at 0.1 mM or 1 mM after 5 days relative to untreated control; type: functional
Triticum aestivum [2] = assay: Inhibition of root length of Triticum aestivum cv. Cortex (wheat) at 0.1 mM or 1 mM after 5 days relative to untreated control; type: functional
Summary of the method: (§1)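 Wheat: 10 seeds per dish on filter paper with 5 mL test solution, 5 days in the dark at 25 °C, 10 replicates per concentration. Stock test solutions were 10^-3 or 10^-4 M in 10 mM MES, with lower levels made by dilution, all at pH 6.0. Parallel controls were run. Output is % difference from control.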

Triticum aestivum [3] = assay: Inhibition of hypocotyl length of Triticum aestivum cv. Cortex (wheat) at 0.1 mM or 1 mM after 5 days relative to untreated control; type: functional; summary of the method: as §1
Triticum aestivum [4] = assay: Inhibition of germination of Triticum aestivum cv. Cortex (wheat) at 0.1 mM or 1 mM after 5 days relative to untreated control; type: functional; summary of the method: as §1
Solanum lycopersicum [5] = assay: Inhibition of hypocotyl length of Solanum lycopersicum cv. Tres Cantos (tomato) at 0.1 mM or 1 mM after 5 days relative to untreated control; type: functional
Summary of the method: (§2)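 Lettuce and tomato seeds, 25 per dish on filter paper, received 5 mL test solution. Incubation was 5 days in the dark at 25 °C, with four replicates per concentration. Solutions were made at 10^-3 or 10^-4 M in 10 mM MES, diluted serially, and adjusted to pH 6.0. Parallel controls were run. Results are % difference from control.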

Solanum lycopersicum [6] = assay: Inhibition of root length of Solanum lycopersicum cv. Tres Cantos (tomato) at 0.1 mM or 1 mM after 5 days relative to untreated control; type: functional; summary of the method: as §2
Allium cepa [7] = assay: Inhibition of root length of Allium cepa cv. Valenciana (onion) at 0.1 mM or 1 mM after 5 days relative to untreated control; type: functional
Triticum aestivum [8] = assay: Stimulation of hypocotyl length of Triticum aestivum cv. Cortex (wheat) at 0.1 mM or 1 mM after 5 days relative to untreated control; type: functional; summary of the method: as §1
Triticum aestivum [9] = assay: Stimulation of root length of Triticum aestivum cv. Cortex (wheat) at 0.1 mM or 1 mM after 5 days relative to untreated control; type: functional; summary of the method: as §1
Solanum lycopersicum [10] = assay: Inhibition of germination of Solanum lycopersicum cv. Tres Cantos (tomato) at 0.1 mM or 1 mM after 5 days relative to untreated control; type: functional; summary of the method: as §2
Lactuca sativa [11] = assay: Inhibition of hypocotyl length of Lactuca sativa cv. Roman (lettuce) at 0.1 mM or 1 mM after 5 days relative to untreated control; type: functional; summary of the method: as §2
Lactuca sativa [12] = assay: Inhibition of root length of Lactuca sativa cv. Roman (lettuce) at 0.1 mM or 1 mM after 5 days relative to untreated control; type: functional; summary of the method: as §2
Lactuca sativa [13] = assay: Inhibition of germination of Lactuca sativa cv. Roman (lettuce) at 0.1 mM or 1 mM after 5 days relative to untreated control; type: functional; summary of the method: as §2
Triticum aestivum [14] = assay: Stimulation of germination of Triticum aestivum cv. Cortex (wheat) at 0.1 mM or 1 mM after 5 days relative to untreated control; type: functional; summary of the method: as §1
Solanum lycopersicum [15] = assay: Stimulation of hypocotyl length of Solanum lycopersicum cv. Tres Cantos (tomato) at 0.1 mM or 1 mM after 5 days relative to untreated control; type: functional; summary of the method: as §2
Solanum lycopersicum [16] = assay: Stimulation of root length of Solanum lycopersicum cv. Tres Cantos (tomato) at 0.1 mM or 1 mM after 5 days relative to untreated control; type: functional; summary of the method: as §2
Solanum lycopersicum [17] = assay: Stimulation of germination of Solanum lycopersicum cv. Tres Cantos (tomato) at 0.1 mM or 1 mM after 5 days relative to untreated control; type: functional; summary of the method: as §2
Lepidium sativum [18] = assay: Stimulation of hypocotyl length of Lepidium sativum at 0.1 mM or 1 mM after 5 days relative to untreated control; type: functional
Lepidium sativum [19] = assay: Stimulation of root length of Lepidium sativum at 0.1 mM or 1 mM after 5 days relative to untreated control; type: functional
Lactuca sativa [20] = assay: Stimulation of root length of Lactuca sativa cv. Roman (lettuce) at 0.1 mM or 1 mM after 5 days relative to untreated control; type: functional; summary of the method: as §2
Lactuca sativa [21] = assay: Stimulation of hypocotyl length of Lactuca sativa cv. Roman (lettuce) at 0.1 mM or 1 mM after 5 days relative to untreated control; type: functional; summary of the method: as §2
Lactuca sativa [22] = assay: Stimulation of germination of Lactuca sativa cv. Roman (lettuce) at 0.1 mM or 1 mM after 5 days relative to untreated control; type: functional; summary of the method: as §2
Lepidium sativum [23] = assay: Inhibition of root length of Lepidium sativum at 0.1 mM or 1 mM after 4 days relative to untreated control
Lepidium sativum [24] = assay: Inhibition of germination of Lepidium sativum at 0.1 mM or 1 mM after 4 days relative to untreated control
Lepidium sativum [25] = assay: Inhibition of hypocotyl length of Lepidium sativum at 0.1 mM or 1 mM after 4 days relative to untreated control
Allium cepa [26] = assay: Stimulation of root length of Allium cepa cv. Valenciana (onion) at 0.1 mM or 1 mM after 7 days relative to untreated control
Allium cepa [27] = assay: Stimulation of germination of Allium cepa cv. Valenciana (onion) at 0.1 mM or 1 mM after 7 days relative to untreated control
Allium cepa [28] = assay: Inhibition of hypocotyl length of Allium cepa cv. Valenciana (onion) at 0.1 mM or 1 mM after 7 days relative to untreated control
Allium cepa [29] = assay: Stimulation of hypocotyl length of Allium cepa cv. Valenciana (onion) at 0.1 mM or 1 mM after 7 days relative to untreated control
Lepidium sativum [30] = assay: Inhibition of germination of Lepidium sativum at 0.1 mM or 1 mM after 5 days relative to untreated control; type: functional
Lepidium sativum [31] = assay: Inhibition of germination of Lepidium sativum at 0.1 mM or 1 mM after 4 days relative to untreated control; set-up: scale not given: the % may be the effect or the level left
Allium cepa [32] = assay: Stimulation of germination of Allium cepa cv. Valenciana (onion) at 0.1 mM or 1 mM after 5 days relative to untreated control; type: functional

SMILES | inhibition (Allium cepa [1]) | inhibition (Solanum lycopersicum [6]) | inhibition (Allium cepa [7]) | Activity (Triticum aestivum [8]) | Activity (Triticum aestivum [9]) | Activity (Triticum aestivum [14]) | Activity (Solanum lycopersicum [15]) | Activity (Solanum lycopersicum [16]) | Activity (Solanum lycopersicum [17]) | Activity (Lepidium sativum [18]) | Activity (Lepidium sativum [19]) | Activity (Lactuca sativa [20]) | Activity (Lactuca sativa [21]) | Activity (Lactuca sativa [22]) | Activity (Allium cepa [26]) | inhibition (Allium cepa [28]) | Activity (Allium cepa [29]) | inhibition (Solanum lycopersicum [5]) | inhibition (Solanum lycopersicum [10]) | inhibition (INH) (Lactuca sativa [13]) | other results
CC1=CC(=O)C2=C(C)C[C@H](O)[C@H]3[C@H](OC(=O)[C@@H]3C)[C@@H]12 [8ALPHA-HYDROXYACHILLIN] | inactive | inactive | inactive | inactive | inactive | inactive | <20% | inactive | <20% | inactive | inactive | inactive | inactive | inactive | inactive | inactive | inactive |  |  |  | inhibition (Triticum aestivum [2]): inactive; inhibition (Triticum aestivum [3]): inactive; inhibition (Triticum aestivum [4]): inactive; inhibition (INH) (Solanum lycopersicum [5]): <20%; inhibition (INH) (Solanum lycopersicum [10]): <20%; inhibition (Lactuca sativa [11]): inactive; inhibition (Lactuca sativa [12]): inactive; inhibition (Lactuca sativa [13]): inactive; inhibition (Lepidium sativum [23]): inactive; Activity (Lepidium sativum [24]): inactive; inhibition (Lepidium sativum [24]): inactive; inhibition (Lepidium sativum [25]): inactive; Activity (Allium cepa [27]): inactive
C=C1[C@@H]2[C@H]3OC(=O)[C@@H](CO)[C@@H]3CCC(=C)[C@@H]2C[C@H]1O | inactive | inactive | inactive | inactive | inactive | inactive | inactive | inactive | inactive | <20% | 20% | 20% | >40% | <20% | inactive | inactive | inactive | inactive | inactive | <20% | inhibition (Triticum aestivum [2]): inactive; inhibition (Triticum aestivum [3]): inactive; inhibition (Triticum aestivum [4]): inactive; inhibition (INH) (Lactuca sativa [11]): >40%; inhibition (INH) (Lactuca sativa [12]): 20%; inhibition (INH) (Lepidium sativum [23]): 20%; Activity (Lepidium sativum [24]): inactive; inhibition (Lepidium sativum [24]): inactive; inhibition (INH) (Lepidium sativum [25]): <20%; Activity (Allium cepa [27]): inactive
C=C1CC[C@H]2C(=C)CC[C@H]3C(=C)C(=O)O[C@@H]3[C@@H]12 [DEHYDROCOSTUSLACTONE] |  | inactive |  | 20% | >40% | >40% | inactive | inactive | inactive | >40% | >40% | inactive | <20% | 20% |  |  |  | inactive | inactive | 20% | inhibition (INH) (Triticum aestivum [2]): >40%; inhibition (INH) (Triticum aestivum [3]): 20%; inhibition (INH) (Triticum aestivum [4]): >40%; inhibition (INH) (Lepidium sativum [30]): 20%; inhibition (INH) (Lactuca sativa [11]): <20%; inhibition (Lactuca sativa [12]): inactive; inhibition (INH) (Lepidium sativum [23]): >40%; Activity (Lepidium sativum [31]): 20%; inhibition (INH) (Lepidium sativum [25]): >40%
C=C1CC[C@H]2[C@H](CO)C(=O)O[C@@H]2[C@@]2(O)C(=C)[C@H](O)C[C@@H]12 | inactive | inactive | inactive | inactive | inactive | <20% | inactive | inactive | inactive | 20% | >40% | 20% | >40% | 20% | inactive | inactive | inactive | inactive | inactive | 20% | inhibition (Triticum aestivum [2]): inactive; inhibition (Triticum aestivum [3]): inactive; inhibition (INH) (Triticum aestivum [4]): <20%; Activity (Allium cepa [32]): inactive; inhibition (INH) (Lactuca sativa [11]): >40%; inhibition (INH) (Lactuca sativa [12]): 20%; inhibition (INH) (Lepidium sativum [23]): >40%; Activity (Lepidium sativum [24]): inactive; inhibition (Lepidium sativum [24]): inactive; inhibition (INH) (Lepidium sativum [25]): 20%
C=C1CC[C@H]2[C@H](C)C(=O)O[C@@H]2[C@@]2(O)C(=C)[C@H](O)C[C@@]12O | inactive | inactive | inactive | inactive | inactive | inactive | inactive | inactive | inactive | <20% | <20% | >40% | >40% | 20% | inactive | inactive | inactive | inactive | inactive | 20% | inhibition (Triticum aestivum [2]): inactive; inhibition (Triticum aestivum [3]): inactive; inhibition (Triticum aestivum [4]): inactive; Activity (Allium cepa [32]): inactive; inhibition (INH) (Lactuca sativa [11]): >40%; inhibition (INH) (Lactuca sativa [12]): >40%; inhibition (INH) (Lepidium sativum [23]): <20%; Activity (Lepidium sativum [24]): inactive; inhibition (Lepidium sativum [24]): inactive; inhibition (INH) (Lepidium sativum [25]): <20%
C=C1C(=O)O[C@H]2[C@H]1CCC(=C)[C@]13C[C@@H](O)C(=C)[C@]21OC(C)(C)O3 | inactive | inactive | inactive | <20% | <20% | inactive | inactive | inactive | inactive | >40% | >40% | 20% | inactive | <20% | inactive | inactive | inactive | inactive | inactive | <20% | inhibition (INH) (Triticum aestivum [2]): <20%; inhibition (INH) (Triticum aestivum [3]): <20%; inhibition (Triticum aestivum [4]): inactive; Activity (Allium cepa [32]): inactive; inhibition (INH) (Lepidium sativum [30]): 20%; inhibition (Lactuca sativa [11]): inactive; inhibition (INH) (Lactuca sativa [12]): 20%; inhibition (INH) (Lepidium sativum [23]): >40%; Activity (Lepidium sativum [31]): 20%; inhibition (INH) (Lepidium sativum [25]): >40%
